ChEMBL document CHEMBL5104204, “Synthesis and in vitro anticancer evaluation of novel flavonoid-based amide derivatives as regulators of the PI3K/AKT signal pathway for TNBC treatment” (RSC Med Chem, 2022)

Columns and labels:
[1] = system: MDA-MB-231; experiment: Induction of apoptosis in human MDA-MB-231 cells assessed as downregulation of Bcl-2 expression at 1 to 10 uM incubated for 48 hrs by western blot analysis; type: functional, cell-based; details: dose 1-10 µM, DDE = dose-dependent effect
Method in brief: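 MDA-MB-231 treated at 1, 5 and 10 μM at 37 °C, then lysed in RIPA/PMSF for 30 min at 0 °C and cleared at 14 000 × g, 4 °C. Protein quantified by BCA; 40 μg resolved by SDS-PAGE and transferred to PVDF. Blocked in 5% skim milk, primary antibody overnight at 4 °C, secondary 2 h at room temperature, chemiluminescent imaging.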

[2] = system: MDA-MB-231; experiment: Induction of cell cycle arrest in human MDA-MB-231 cells assessed as decrease in G2/M phase at 0.88 to 3.52 uM incubated for 48 hrs by flow cytometry; type: functional, cell-based; details: dose 0.88-3.52 µM, DDE = dose-dependent effect
Method in brief: (§1)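 Cell cycle of MDA-MB-231 after 48 h exposure: trypsinised and washed in PBS, about 1×10^6 cells/mL. Fixed overnight in pre-cooled 70% ethanol at 4 °C, then resuspended in PBS and filtered through 200-mesh nylon. Flow cytometry with 488 nm excitation gave G0/G1, S and G2/M percentages; n = 3, mean ± SD.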

[3] = system: MDA-MB-231; experiment: Induction of cell cycle arrest in human MDA-MB-231 cells assessed as increase in accumulation at G0/G1 phase at 0.88 to 3.52 uM incubated for 48 hrs by flow cytometry; type: functional, cell-based; details: dose 0.88-3.52 µM, DDE = dose-dependent effect; method in brief: as §1
[4] = system: MDA-MB-231; experiment: Induction of apoptosis in human MDA-MB-231 cells assessed as viable cells at 3.52 uM incubated for 48 hrs AnnexinV/ propidium iodide staining based flow cytometry (Rvb= 99.02%); type: functional; details: read-out: Activity
[5] = system: MDA-MB-231; experiment: Induction of apoptosis in human MDA-MB-231 cells assessed as necrotic cells at 1.76 uM incubated for 48 hrs AnnexinV/ propidium iodide staining based flow cytometry (Rvb= 0.54%); type: functional
[6] = system: MDA-MB-231; experiment: Induction of apoptosis in human MDA-MB-231 cells assessed as chromatin concentration and margination at 0.88 to 3.52 uM incubated for 48 hrs by Hoechst 33258 staining based fluorescence microscopic analysis; type: functional, cell-based; details: dose 0.88-3.52 µM, DDE = dose-dependent effect
Method in brief: (§2)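 MDA-MB-231 seeded at 2×10^5–3×10^5 per well and incubated overnight (37 °C, 5% CO2). Exposed to compound for 48 h. Fixed in methanol 30 min, then stained with Hoechst 33258 for 30 min at room temperature in the dark. Nuclear morphology scored by fluorescence microscopy; n = 3, mean ± SD.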

[7] = system: MDA-MB-231; experiment: Induction of apoptosis in human MDA-MB-231 cells assessed as late apoptotic cells at 0.88 uM incubated for 48 hrs AnnexinV/ propidium iodide staining based flow cytometry (Rvb= 0.40%); type: functional
[8] = system: MDA-MB-231; experiment: Inhibition of colony formation in human MDA-MB-231 cells assessed as decrease in size of colony forming cells at 0.44 to 3.52 uM incubated for 48 hrs by crystal violet staining based assay; type: functional, cell-based; details: dose 0.44-3.52 µM, DDE = dose-dependent effect
Method in brief: (§3)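 Colony formation, MDA-MB-231: 800 cells/well, three replicate wells per group, grown 5–7 days at 37 °C, 5% CO2 until 30–50-cell clusters formed. Drug then added for 24, 48 or 72 h. Washed with cold PBS, fixed in 4% paraformaldehyde 30 min, stained with 0.5% crystal violet, imaged, colonies counted; n = 3.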

[9] = system: MDA-MB-231; experiment: Induction of cell cycle arrest in human MDA-MB-231 cells assessed as decrease in S phase at 0.88 to 3.52 uM incubated for 48 hrs by flow cytometry; type: functional, cell-based; details: dose 0.88-3.52 µM, DDE = dose-dependent effect; method in brief: as §1
[10] = system: MDA-MB-231; experiment: Induction of apoptosis in human MDA-MB-231 cells assessed as early apoptotic cells at 1.76 uM incubated for 48 hrs AnnexinV/ propidium iodide staining based flow cytometry (Rvb= 0.3%); type: functional
[11] = system: HeLa; experiment: Antitumor activity against human HeLa cells assessed as inhibit cell proliferation incubated for 72 hrs by CCK-8 assay; type: functional, cell-based
Method in brief: (§4)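 CCK8 viability readout. Culture media: HCC1937, A549, HeLa and GTL-16 in RPMI 1640; MDA-MB-231, MCF-7 and HepG2 in high-glucose DMEM; all with 10% FBS and penicillin/streptomycin, 37 °C, 5% CO2. 4×10^3–6×10^3 cells/well, 24 h, then compounds in serum-free medium, 72 h at 37 °C. 10% CCK8, 2 h, OD 450/630 nm. Five wells per group; IC50 from inhibition rate; three independent experiments, mean ± SD.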

[12] = system: HCC1937; experiment: Antitumor activity against human HCC1937 cells assessed as inhibit cell proliferation incubated for 72 hrs by CCK-8 assay; type: functional, cell-based; details: HCC1937, 72 h; method in brief: as §4
[13] = system: MDA-MB-231; experiment: Induction of apoptosis in human MDA-MB-231 cells assessed as early apoptotic cells at 2.2 uM incubated for 48 hrs AnnexinV/ propidium iodide staining based flow cytometry (Rvb= 0.3%); type: functional
[14] = system: MDA-MB-231; experiment: Induction of apoptosis in human MDA-MB-231 cells assessed as increase in apoptotic bodies at 0.88 to 3.52 uM incubated for 48 hrs by Hoechst 33258 staining based fluorescence microscopic analysis; type: functional, cell-based; details: dose 0.88-3.52 µM, DDE = dose-dependent effect; method in brief: as §2
[15] = system: MDA-MB-231; experiment: Inhibition of colony formation in human MDA-MB-231 cells assessed as decrease in size of colony forming cells at 1.76 uM incubated upto 72 hrs by crystal violet staining based assay; type: functional, cell-based; details: TDE = time-dependent effect; method in brief: as §3
[16] = system: MDA-MB-231; experiment: Induction of apoptosis in human MDA-MB-231 cells assessed as late apoptotic cells at 2.2 uM incubated for 48 hrs AnnexinV/ propidium iodide staining based flow cytometry (Rvb= 0.40%); type: functional
[17] = system: MDA-MB-231; experiment: Induction of apoptosis in human MDA-MB-231 cells assessed as early apoptotic cells at 0.88 uM incubated for 48 hrs AnnexinV/ propidium iodide staining based flow cytometry (Rvb= 0.3%); type: functional
[18] = system: MDA-MB-231; experiment: Induction of apoptosis in human MDA-MB-231 cells assessed as viable cells at 0.88 uM incubated for 48 hrs AnnexinV/ propidium iodide staining based flow cytometry (Rvb= 99.02%); type: functional; details: read-out: Activity
[19] = system: MDA-MB-231; experiment: Induction of apoptosis in human MDA-MB-231 cells assessed as necrotic cells at 3.52 uM incubated for 48 hrs AnnexinV/ propidium iodide staining based flow cytometry (Rvb= 0.54%); type: functional
[20] = system: MDA-MB-231; experiment: Induction of apoptosis in human MDA-MB-231 cells assessed as upregulation of Bax expression at 1 to 10 uM incubated for 48 hrs by western blot analysis; type: functional, cell-based; details: dose 1-10 µM, DDE = dose-dependent effect

**Q.** For `O=C(Nc1cccc(-c2oc3cc(-c4ccc(F)cc4)ccc3c(=O)c2O)c1)c1ccc(Cl)nc1`, which Activity [1] is on record?
**A.** Dde

**Q.** And the Activity [2]?
**A.** Dde

**Q.** And the Activity [3]?
**A.** Dde

**Q.** What about the viability at 3.52 µM [4] of the same compound?
**A.** 12%

**Q.** And the Activity [5]?
**A.** 0.86%

**Q.** And the Activity [6]?
**A.** Dde

**Q.** And the Activity [7]?
**A.** 23.54%

**Q.** And the inhibition [8]?
**A.** Dde

**Q.** And the Activity [9]?
**A.** Dde

**Q.** And the Activity [10]?
**A.** 3.88%

**Q.** What about the IC50 [11] of the same compound?
**A.** 4.08 µM

**Q.** And the IC50 [12]?
**A.** 7.55 µM

**Q.** What about the Activity [13] of the same compound?
**A.** 7.49%

**Q.** What about the Activity [14] of the same compound?
**A.** Dde

**Q.** What about the inhibition [15] of the same compound?
**A.** Tde

**Q.** And the Activity [16]?
**A.** 61.14%

**Q.** What about the Activity [17] of the same compound?
**A.** 1.48%

**Q.** And the viability at 0.88 µM [18]?
**A.** 74.3%

**Q.** And the Activity [19]?
**A.** 2.1%

**Q.** What about the Activity [20] of the same compound?
**A.** Dde
